Data from ChEMBL document CHEMBL1131510, “An endogenous sleep-inducing compound is a novel competitive inhibitor of fatty acid amide hydrolase” (Bioorg Med Chem Lett, 1998).

Assays:
[1] = molecular target: T1, Fatty-acid amide hydrolase 1 (Homo sapiens, UniProt O00519); test: Concentration required to inhibit Fatty-acid amide hydrolase (FAAH) at pH 7.0
T1 sequence (O00519 whole entry): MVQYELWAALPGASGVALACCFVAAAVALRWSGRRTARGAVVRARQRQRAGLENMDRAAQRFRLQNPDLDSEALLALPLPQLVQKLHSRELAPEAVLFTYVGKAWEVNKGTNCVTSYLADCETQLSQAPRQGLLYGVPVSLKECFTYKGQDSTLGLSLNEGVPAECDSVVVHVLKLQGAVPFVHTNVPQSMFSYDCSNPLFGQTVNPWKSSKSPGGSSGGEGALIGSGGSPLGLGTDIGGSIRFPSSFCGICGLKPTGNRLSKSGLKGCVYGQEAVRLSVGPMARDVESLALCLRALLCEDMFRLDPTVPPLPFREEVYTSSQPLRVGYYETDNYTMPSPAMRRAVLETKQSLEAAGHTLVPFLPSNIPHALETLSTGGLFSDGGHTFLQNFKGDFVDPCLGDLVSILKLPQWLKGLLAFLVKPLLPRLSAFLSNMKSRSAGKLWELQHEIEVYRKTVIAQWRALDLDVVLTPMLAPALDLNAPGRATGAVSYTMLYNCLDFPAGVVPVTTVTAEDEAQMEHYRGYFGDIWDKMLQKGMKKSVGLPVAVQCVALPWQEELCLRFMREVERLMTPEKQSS
Summary of the method: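 FAAH from solubilized liver plasma membrane extract, assayed at 20-22 °C at pH 7.0. Per the general assay footnote, the reaction buffer contained Tris, EDTA, glycerol and Triton X-100. Read-out was ¹⁴C-oleamide hydrolysis to oleic acid, followed by extraction, TLC separation and scintillation counting. Reaction time courses ran 10 min to 1 h. Only IC50 values are reported at this pH.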

[2] = molecular target: T1, Fatty-acid amide hydrolase 1; test: Inhibitory concentration against Fatty-acid amide hydrolase (FAAH) at pH 9.0
Summary of the method: (§1)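 Hydrolysis of ¹⁴C-oleamide to oleic acid was followed over 30 s to 15 min. Product was extracted, separated by TLC and quantified by scintillation counting.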

[3] = molecular target: T1, Fatty-acid amide hydrolase 1; test: Compound was tested for inhibitory potency against Fatty-acid amide hydrolase (FAAH) at pH 9.0; summary of the method: as §1
[4] = Acid dissociation constant value for the compound was determined; format: ADME
[5] = molecular target: T1, Fatty-acid amide hydrolase 1; test: Concentration required to inhibit fatty acid amide hydrolase (FAAH) at pH 7.0
Summary of the method: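 Performed at pH 7.0 with solubilized liver plasma membrane extract as the FAAH source. ¹⁴C-oleamide breakdown to oleic acid was measured by extraction, TLC separation and scintillation counting. Reaction progress was monitored from 10 min to 1 h, and only IC50 values were derived.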

| SMILES | IC50 [1] | IC50 [2] | Ki [3] | pKa [4] | IC50 [5] |
| --- | --- | --- | --- | --- | --- |
| CCCCCCCOC(=O)CC(=O)CBr | 2100 nM | 1500 nM | 550 nM |  |  |
| CCCCCC[C@@H](C)OC(=O)CC(=O)CCC |  | > 100000 nM |  |  |  |
| CCCCCCCCC(=O)CC(C)=O |  | > 100000 nM |  | 9 |  |
| CCCCCC[C@H](C)OC(=O)CC(=O)CBr |  | 4000 nM | 1100 nM |  |  |
| CCCCCCCC/C=C\CCCCCCCC(=O)CBr |  | 1000 nM | 390 nM |  | 5300 nM |
| CCCCCC[C@H](C)OC(=O)CC(C)=O |  | > 100000 nM |  | 10.5 |  |
| CCCCCC[C@@H](C)OC(=O)CC(=O)CCl |  | 2900 nM | 1100 nM |  | 700 nM |
| CCCCCC[C@@H](C)OC(=O)CC(=O)CBr | 3100 nM | 2600 nM | 800 nM | 8.5 |  |
| CCCCCC[C@@H](C)OC(=O)CC(=O)CC |  | > 100000 nM |  |  |  |
| CCCCCCCC/C=C\CCCCOC(=O)CC(=O)CBr |  | 600 nM | 190 nM |  | 2500 nM |
| CCCCCC[C@@H](C)OC(=O)CC(O)CBr (stereo partly drawn) |  | > 100000 nM |  |  |  |
| CCCCCCCC/C=C\CCCCCCCC(=O)C(F)(F)F |  | 600 nM | 250 nM |  | 9900 nM |
